From ChEMBL document CHEMBL1811892, “Synthesis and biological evaluation of loxoprofen derivatives” (Bioorg Med Chem, 2011)
The source made the active and inactive calls. No cut-off for these calls is given here.

How the values were obtained:
[1] = biological target: Prostaglandin G/H synthase 1 (Homo sapiens, UniProt P23219); test: Inhibition of human whole blood COX-1 assessed as production of TXB2 after 24 hrs by EIA
[2] = biological target: T1, Prostaglandin G/H synthase 2 (Homo sapiens, UniProt P35354); test: Inhibition of human whole blood COX-2 assessed as production of PGE2 after 24 hrs by EIA
T1 sequence (P35354 whole entry): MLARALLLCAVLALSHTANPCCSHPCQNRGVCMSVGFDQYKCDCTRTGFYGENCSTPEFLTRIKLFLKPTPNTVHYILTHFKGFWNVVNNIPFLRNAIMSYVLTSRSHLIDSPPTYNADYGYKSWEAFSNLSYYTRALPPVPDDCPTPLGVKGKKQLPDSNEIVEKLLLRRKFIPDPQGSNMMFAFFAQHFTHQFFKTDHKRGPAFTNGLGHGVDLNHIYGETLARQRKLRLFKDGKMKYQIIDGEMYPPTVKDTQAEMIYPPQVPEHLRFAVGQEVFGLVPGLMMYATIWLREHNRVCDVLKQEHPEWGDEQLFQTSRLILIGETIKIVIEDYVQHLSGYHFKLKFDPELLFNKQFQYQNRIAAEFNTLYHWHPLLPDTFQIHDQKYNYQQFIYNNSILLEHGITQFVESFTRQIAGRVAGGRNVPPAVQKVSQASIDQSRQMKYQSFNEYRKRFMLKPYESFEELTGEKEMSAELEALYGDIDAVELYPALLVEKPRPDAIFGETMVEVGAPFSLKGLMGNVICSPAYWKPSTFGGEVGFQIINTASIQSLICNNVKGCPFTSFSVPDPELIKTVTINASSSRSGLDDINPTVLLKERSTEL

[3] = test system: Rattus norvegicus; test: Ulcerogenicity in fasted Wistar rat assessed as damage in gastric mucosa at 40 to 50 mg/kg, po measured after 8 hrs; format: toxicity, organism-based; set-up: dose 40-50 mg/kg, route oral; details: in vivo
Procedure, shortened: (§1)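 Male Wistar rats (6 weeks, 180–200 g) fasted 18 h before oral NSAID dosing. Stomachs removed 8 h later. A blinded observer measured the area of each mucosal lesion in mm²; areas were summed into a gastric lesion index.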

[4] = test system: Rattus norvegicus; test: Reduction in PGE2 levels in fasted Wistar rat stomach at 40 to 50 mg/kg, po measured after 8 hrs; format: functional, organism-based
Procedure, shortened: (§2)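 Male Wistar rats (6 weeks, 180–200 g) fasted 18 h, then dosed orally with NSAIDs. Killed 8 h later and stomachs removed. Gastric PGE2 measured by EIA.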

[5] = test system: Rattus norvegicus; test: Antiinflammatory activity in Wistar rat assessed as inhibition of carrageenan-induced foot-pad edema at 10 mg/kg, po administered 1 hr before carrageenan challenge measured after 3 to 6 hrs by plethysmometer; format: functional, organism-based; set-up: dose 10 mg/kg
Procedure, shortened: (§3)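 Male Wistar rats (6 weeks, 180–200 g) given NSAIDs orally; 1 h later 100 μL of 1% carrageenan injected intradermally into the left hindpaw.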

[6] = test system: Rattus norvegicus; test: Inhibition of PGE2 production in carrageenan-induced Wistar rat foot-pad at 10 mg/kg, po administered 1 hr before carrageenan challenge by EIA; format: functional, organism-based; set-up: dose 10 mg/kg
[7] = Membrane permeabilization activity assessed as release of calcein from liposomes after 10 mins by fluorescence assay; format: physicochemical; details: calcein-loaded liposomes, probe calcein
Procedure, shortened: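 Egg PC liposomes made by reversed-phase evaporation with 100 mM calcein (pH 7.4), washed free of untrapped dye in 10 mM phosphate buffer pH 6.8 with 150 mM NaCl. Diluted liposomes incubated with compound for 10 min at 30 °C; water as control. Calcein release read by fluorescence, excitation 490 nm, emission 520 nm.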

[8] = test system: Rattus norvegicus; test: Ulcerogenicity in fasted Wistar rat assessed as damage in gastric mucosa at 50 to 67 mg/kg, po measured after 8 hrs; format: toxicity, organism-based; set-up: dose 50-67 mg/kg, route oral; details: in vivo; procedure, shortened: as §1
[9] = test system: Rattus norvegicus; test: Reduction in PGE2 levels in fasted Wistar rat stomach at 50 to 67 mg/kg, po measured after 8 hrs; format: functional, organism-based; procedure, shortened: as §2
[10] = test system: Rattus norvegicus; test: Antiinflammatory activity in Wistar rat assessed as inhibition of carrageenan-induced foot-pad edema at 13 mg/kg, po administered 1 hr before carrageenan challenge measured after 3 to 6 hrs by plethysmometer; format: functional, organism-based; set-up: dose 13 mg/kg; procedure, shortened: as §3
[11] = test system: Rattus norvegicus; test: Inhibition of PGE2 production in carrageenan-induced Wistar rat foot-pad at 13 mg/kg, po administered 1 hr before carrageenan challenge by EIA; format: functional, organism-based; set-up: dose 13 mg/kg

Prostaglandin G/H synthase 1, sequence (P23219 whole entry): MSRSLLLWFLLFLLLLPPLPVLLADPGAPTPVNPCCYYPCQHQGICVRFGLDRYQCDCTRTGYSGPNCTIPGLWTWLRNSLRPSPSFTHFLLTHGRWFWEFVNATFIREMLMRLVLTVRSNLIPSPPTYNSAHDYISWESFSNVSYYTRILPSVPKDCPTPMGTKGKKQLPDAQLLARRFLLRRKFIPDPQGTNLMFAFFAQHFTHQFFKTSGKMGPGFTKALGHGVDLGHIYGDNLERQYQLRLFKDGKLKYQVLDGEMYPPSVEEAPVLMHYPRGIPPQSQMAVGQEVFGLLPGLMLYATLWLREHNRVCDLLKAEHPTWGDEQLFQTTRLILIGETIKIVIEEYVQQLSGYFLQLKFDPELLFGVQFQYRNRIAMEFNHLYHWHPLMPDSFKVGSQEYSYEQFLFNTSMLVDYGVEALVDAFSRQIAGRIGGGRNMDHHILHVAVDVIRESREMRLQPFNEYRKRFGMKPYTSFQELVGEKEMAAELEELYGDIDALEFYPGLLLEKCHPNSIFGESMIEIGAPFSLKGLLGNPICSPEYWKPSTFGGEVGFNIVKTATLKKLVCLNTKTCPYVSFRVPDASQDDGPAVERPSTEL

Structure (SMILES) | IC50 [1] [µM] | IC50 [2] [µM] | EC50 at 10 min [7] [µM] | further results
CC(C(=O)[O-])c1ccc(CC2CCCC2=O)cc1.[Na+] (stereo not drawn) [LOXOPROFEN SODIUM] | – | – | – | Activity [3]: Dose-dependent effect; inhibition [4]: Active; Activity [5]: Active; inhibition [6]: Active
CSc1ccc(-c2cc(CC3CCCC3=O)ccc2C(C)C(=O)O)cc1 (stereo not drawn) | 575 | 150 | < 100000 | –
CC(C(=O)O)c1ccc(CC2CCCC2=O)cc1-c1ccc(C(=O)O)cc1 (stereo not drawn) | > 1000 | 76 | < 10000 | –
CC(C(=O)O)c1ccc(CC2CCCC2=O)c(-c2ccc(OC(F)(F)F)cc2)c1 (stereo not drawn) | 460 | 72 | < 10000 | –
CC(C(=O)O)c1ccc(CC2CCCC2=O)cc1-c1ccc(OC(F)(F)F)cc1 (stereo not drawn) | 515 | > 1000 | 6000 | –
CC(C(=O)O)c1ccc(CC2CCCC2=O)cc1I (stereo not drawn) | 270 | 540 | – | –
CC(C(=O)O)c1ccc(CC2CCCC2=O)c(Br)c1 (stereo not drawn) | 49 | 23 | < 100000 | –
Cc1ccc(-c2cc(CC3CCCC3=O)ccc2C(C)C(=O)O)cc1 (stereo not drawn) | 470 | 540 | < 100000 | –
COc1ccc(-c2cc(C(C)C(=O)O)ccc2CC2CCCC2=O)cc1 (stereo not drawn) | 800 | > 1000 | < 100000 | –
CC(C(=O)O)c1ccc(CC2CCCC2=O)c(-c2ccc(O)cc2)c1 (stereo not drawn) | > 1000 | – | – | –
CSc1ccc(-c2cc(C(C)C(=O)O)ccc2CC2CCCC2=O)cc1 (stereo not drawn) | 758 | > 1000 | < 10000 | –
CC(C(=O)O)c1ccc(C[C@H]2CCC[C@@H]2O)cc1-c1ccc(O)cc1 (mixture of isomers) | 650 | 20 | – | –

Second part, led by results:

IC50 [1] [µM] | IC50 [2] [µM] | EC50 at 10 min [7] [µM] | Structure (SMILES) | further results
> 1000 | > 1000 | – | CC(C(=O)O)c1ccc(CC2CCCC2=O)c(-c2ccc(C(=O)O)cc2)c1 (stereo not drawn) | –
174 | 36 | 20000 | CC(C(=O)O)c1ccc(CC2CCCC2=O)cc1-c1ccc(F)cc1 (stereo not drawn) | –
326 | 11 | 25000 | CC(C(=O)[O-])c1ccc(CC2CCCC2=O)cc1-c1ccc(O)cc1.[Na+] (stereo not drawn) | Activity [8]: Non-toxic; inhibition [9]: Active; Activity [10]: Active; inhibition [11]: Active
– | – | 90 | Cc1ccc(-c2cc(C(F)(F)F)nn2-c2ccc(S(N)(=O)=O)cc2)cc1 [CELECOXIB] | –
4 | 2 | 100000 | CC(C(=O)O)c1ccc(CC2CCCC2=O)cc1Cl (stereo not drawn) | –
56 | 420 | < 100000 | Cc1ccc(-c2cc(C(C)C(=O)O)ccc2CC2CCCC2=O)cc1 (stereo not drawn) | –
54 | 290 | < 100000 | CC(C(=O)O)c1ccc(CC2CCCC2=O)c(-c2ccccc2)c1 (stereo not drawn) | –
47 | 17 | – | CC(C(=O)O)c1ccc(C[C@H]2CCC[C@H]2O)cc1-c1ccc(O)cc1 (mixture of isomers) | –
310 | 70 | < 100000 | CC(C(=O)O)c1ccc(CC2CCCC2=O)cc1-c1ccccc1 (stereo not drawn) | –
93 | 49 | – | CC(C(=O)O)c1ccc(CC2CCCC2=O)cc1[N+](=O)[O-] (stereo not drawn) | –
74 | 430 | < 100000 | COc1ccc(-c2cc(CC3CCCC3=O)ccc2C(C)C(=O)O)cc1 (stereo not drawn) | –
174 | 36 | < 100000 | CC(C(=O)O)c1ccc(CC2CCCC2=O)c(-c2ccc(F)cc2)c1 (stereo not drawn) | –
